High-throughput results from PubChem.
STAT1 inh = STAT1 signaling inhibitors, primary screen, cell-based, HTS, luciferase reporter | NIH 3T3 STAT1-luciferase reporter, IFN-gamma, luminescence | actives 0.35% (n = 200,000) | AID 920, 2007 | inhibition, % at 5.5 µM;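 active = inhibition above a set limit, the mean inhibition across all tested compounds plus 3 SD, cut at about 34% in these data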;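 also: 0% = IFN-gamma with DMSO and 100% = IFN-gamma with 300 µM nifuroxazide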
STAT3 blocker = IL-6 driven STAT3 reporter inhibitors, primary screen, U3A cells, luciferase, luminescence, MLSCN library; IL-6 STAT3-luciferase reporter; host cell line lacks STAT1; inhibition, % at 5.5 µM; actives 0.89% (n = 190,000);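 active = inhibition above the mean inhibition across all screened compounds plus 3 SD, cut at about 44% in these data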;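 also: 0% = DMSO only wells and 100% = 100 µM nifuroxazide control wells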
NF-kB expr up = activators of NF-kB expression in neurons, primary screen, cell-based, HTS | AID 1239, 2008 | human neuronal cells, NF-kB reporter expression; active compounds read high | fold change at 12.5 µM | actives 1.6% (n = 190,000); in the data active = fold change above about 3.3
APP 5'UTR act = activators of APP 5'UTR luciferase reporter, primary screen, SH-SY5Y cells; SH-SY5Y APP 5'UTR luciferase reporter, luminescence; zero percent = DMSO vehicle wells; activation, % at 2 µM; actives 1% (n = 190,000);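 active = activation above a set limit, based on mean plus 3 SD of controls, cut at about 140% in these data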
STAT3 activator = IL-6 driven STAT3 reporter potentiators, primary screen, U3A cells, luciferase, luminescence, MLSCN library; IL-6 STAT3-luciferase reporter; 100% = signal with IL-6 EC80 alone; activation (% of control), % at 5.6 µM; actives 0.91% (n = 190,000); AID 871, 2007;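 active = activation above the screen-wide mean of compound activation plus 3 SD, cut at about 130% in these data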;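 also: 0% = background luminescence of wells with medium and substrate only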
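System – human U3A cells carrying STAT3-luciferase construct · Probe or stimulus – Interleukin-6, 33 ng/mL · Schedule – compound 1 h, then IL-6 6 h at 37 °C · Signal – luminescence from STAT3-driven luciferase reporter · Evaluation – percent of IL-6-only median luminescence · Benchmarks – IL-6-only high control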
STAT1 activator = STAT1 signaling activators, primary screen, cell-based, HTS, luciferase reporter; NIH 3T3 STAT1-luciferase reporter, IFN-gamma, luminescence; 100% = IFN-gamma alone, no compound; activation (% of control), % at 5.5 µM; actives 2.6% (n = 200,000);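 active = activation above the screen-wide mean activation plus 3 SD, cut at about 130% in these data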;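 also: raw ratio to IFN-gamma control signal so 100% means no change and 0% no light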
Active calls of the source: *; nt = no result given. This is a sample that favours compounds with a hit; in the whole collection about 4.9% have one here.

SMILES	STAT1 inh	STAT3 blocker	NF-kB expr up	APP 5'UTR act	STAT3 activator	STAT1 activator
COc1cccc(/C=N/NC(=S)Nc2cccc(C(=O)O)c2)c1O	68*	66*	1.8	-1	45	36
COc1ccc(CNc2nc3ccccc3n2C)c(OC)c1	-10	8	3.4*	120	97	108
Cc1ccc2nc(-c3ccc(NC(=O)Cc4cccs4)cc3)[nH]c2c1	-50	21	2.2	109	87	145*
O=C(NNc1ccnc2cc(Cl)ccc12)C1CCCCC1	36*	76*	1.1	-18	39	66
Cc1cccn2cc(-c3ccc(F)cc3)nc12	-33	11	5.8*	128	95	130*
Cn1cnc2cc(NC(=O)c3ccc(Cl)cc3)ccc21	-45	16	5*	89	91	140*
CC(=O)Nc1cccc(OCC(O)Cn2c(C)nc3ccccc32)c1 (stereo not drawn)	5	15	0.93	21	89	96
CCC(C)NC(=S)N(CCc1ccccc1)Cc1cc2cc(OC)c(OC)cc2[nH]c1=O (stereo not drawn)	5	6	0.5	-6	102	96
O=C(O)CSc1nc2ccccc2o1	-4	7	1.1	-10	97	104
COc1cc2c(cc1NC(=O)c1cccnc1)oc1ccccc12	-28	-11	2	49	109	125
NC(=O)Cn1c(=O)n(CCC(=O)NCCSCc2ccccc2)c(=O)c2ccccc21	-7	9	1.1	-3	95	105
O=C(CCCCCn1c(=O)[nH]c2ccsc2c1=O)NCc1ccc2c(c1)OCO2	-4	-3	0.97	4	107	104
CC1CN(C(=S)SCCN2Cc3ccccc3C2=O)CC(C)O1 (stereo not drawn)	6	9	1.1	4	92	94
O=C(Nc1ccc2c3c(cccc13)CC2)c1ccc(Br)o1	-33	16	2	16	92	131*
CN(C)c1ccc(/C=N/NC(=O)c2ccccc2)cc1	-46	8	4.1*	83	99	140*
CCN=C1S/C(=C\c2sccc2C)C(=O)N1CC	-33	-20	1.6	41	117	130*
COC(=O)c1c(NC(=O)C2CCCCC2C(=O)O)sc2c1CCCCC2 (stereo not drawn)	-34	0	1.6	-2	101	130*
CC(=O)Nc1ccc(NC(=O)C2CCCN2/C=C/C(=O)C(F)(F)F)cc1 (stereo not drawn)	-5	20	0.93	38	91	103
O=c1sc2ccccc2n1CCCOc1ccccc1	-34	14	2.8	71	91	131*
O=C(O)C1C2C=CC(C2)C1C(=O)NCc1cccs1 (stereo not drawn)	3	7	0.92	7	98	96
Nc1ccc(N=Nc2ccc(N)cc2)cc1	-23	3	3.5*	26	99	120
Cc1cccc(C)c1Nc1nnc(SCc2nc3ccccc3s2)s1	-27	-36	1.4	129	130	124
Cc1ccc(NC(=O)N/C=C/c2ccccc2)cc1	-50	-4	1.5	105	103	146*
O=C(Nc1ccc(N2CCOCC2)cc1)c1cc2ccccc2o1	-73	19	2.5	91	87	171*
CN1C=CC(=C2C(=O)c3ccccc3C2=O)C=C1	-20	42	3.6*	102	68	118
SMILES	STAT1 inh	STAT3 blocker	NF-kB expr up	APP 5'UTR act	STAT3 activator	STAT1 activator
N#CC1(C#N)[C@@H](C(=O)C23CC4CC(CC(C4)C2)C3)C12CCOCC2	2	-3	1.2	9	101	98
O=C(Nc1ccccn1)c1ccc([N+](=O)[O-])o1	6	6	4.3*	-27	95	94
Cc1ccc2nc(N(CCCN(C)C)C(=O)c3sc4ccccc4c3Cl)sc2c1	-4	19	0.91	-4	86	104
O=C(N/C(=C/c1ccc(Br)cc1)C(=O)N1CCCC1=O)c1ccco1	8	2	1	-9	105	92
CC(=O)N(C)c1ccc(NC(=O)Nc2ccc(C)c(C)c2)cc1	-21	22	1	5	90	118
COc1ccc(-c2cc(-c3cc(OC)ccc3O)[nH]n2)cc1	-15	-10	2.8	98	105	114
Cc1ccc(CNC(=O)c2ccc3c(c2)NC(=O)C(N2CCOCC2)S3)cc1 (stereo not drawn)	11	-33	0.86	6	133*	91
COC(=O)c1ccc2nc(NC(=O)C(C)C)sc2c1	-37	32	6*	96	75	134*
Cc1ccc(C(=O)N2CCCC(C(=O)c3ccc(Oc4ccccc4)cc3)C2)cn1 (stereo not drawn)	12	17	0.96	2	89	88
CCCn1c(C)cc(C(=O)Cn2nnc3ccccc3c2=O)c1C	-28	14	4.7*	159*	90	126
Cc1ccn2c(C(=O)c3ccc(Cl)cc3)cnc2c1	-50	34	2	165*	75	146*
CCCc1cc(C(=O)Nc2cc(Br)ccc2O)no1	-6	-5	5.5*	23	103	102
O=C(Nc1ccon1)c1ccc(N2CCCCC2)c([N+](=O)[O-])c1	-58	-5	3.2	133	110	150*
O=C(NCCc1ccccc1)C1(c2ccccc2)CC1(Cl)Cl (stereo not drawn)	5	4	3.4*	2	102	95
CCC(C)/C(C)=N/NC(=O)CSc1nc2ccccc2[nH]1 (stereo not drawn)	5	5	1.3	-12	101	94
CCc1ccc(S(=O)(=O)/N=C2\C=CC(=O)c3ccccc32)cc1	3	-50	0.78	-35	145*	96
Nc1nc2ccccc2n1C(=O)c1ccco1	-43	-7	3.1	131	105	139*
COc1ccc2nc(NC(=O)c3ccc(-n4nc(C)cc4C)cc3)sc2c1	-12	13	1.3	7	94	111
O=C(Nc1ccccc1)c1cc2ccccc2c(=O)s1	-52	-6	1.3	61	105	146*
Cc1ccc(N=C/C(C(=O)C(F)(F)F)=C(\O)c2cccs2)cc1	54*	84*	2.7	190*	27	51
COC(=O)N/N=C(\C)c1ccco1	-7	3	0.92	0	102	106
CC1CCCCN1CCn1c(=S)[nH]c2cc3c(cc2c1=O)OCO3 (stereo not drawn)	-12	3	1.1	1	104	111
O=C(COC(=O)CNC(=O)c1ccccc1)Nc1cccc(Br)c1	3	-7	0.91	-5	101	98
CC(C)OC(=O)CC(=O)CSc1nc2c(cc1C#N)CCCCC2	-17	6	4.3*	58	98	115
CN=Cc1nc(-c2ccccc2)oc1O	-30	-18	2.7	51	117	128
COCC(C)Nc1nc(C)c(C(C)=O)s1 (stereo not drawn)	-7	6	0.86	2	99	105
